Source: ChEMBL document CHEMBL4819134, “Design, synthesis and biological evaluation of imidazopyridazine derivatives containing isoquinoline group as potent MNK1/2 inhibitors” (Bioorg Med Chem, 2021)

Columns and labels:
[1] = molecular target: T1, MAP kinase-interacting serine/threonine-protein kinase 2 (Homo sapiens, UniProt Q9HBH9); experiment: Inhibition of N-terminal GST-fused human full length recombinant MNK2 (1 to 465 residues) expressed in baculovirus-infected Sf21 cells using TATKSGSTTKNR as substrate preincubated with enzyme and substrate for 10 mins followed by ATP addition and measured after 40 mins by ADP-glo luminescence assay
Target sequence in this assay (Q9HBH9 whole entry, the tested form may be a part): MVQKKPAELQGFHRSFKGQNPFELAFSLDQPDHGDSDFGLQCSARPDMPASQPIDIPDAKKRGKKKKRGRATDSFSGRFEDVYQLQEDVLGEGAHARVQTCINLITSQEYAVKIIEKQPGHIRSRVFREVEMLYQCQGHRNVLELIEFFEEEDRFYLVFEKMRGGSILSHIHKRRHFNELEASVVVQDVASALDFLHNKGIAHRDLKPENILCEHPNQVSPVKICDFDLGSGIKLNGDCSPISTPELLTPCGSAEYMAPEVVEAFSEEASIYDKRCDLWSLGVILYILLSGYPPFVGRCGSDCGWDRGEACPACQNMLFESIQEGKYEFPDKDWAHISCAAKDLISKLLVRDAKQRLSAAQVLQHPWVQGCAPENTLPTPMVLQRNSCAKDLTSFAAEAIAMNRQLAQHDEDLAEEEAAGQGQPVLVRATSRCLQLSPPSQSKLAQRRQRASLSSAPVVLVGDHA

[2] = molecular target: T1, MAP kinase-interacting serine/threonine-protein kinase 2; conditions: Sf21, dose 500.0 nM, time 50.0 min
Target sequence in this assay (Q9HBH9 whole entry, looked up, the tested form may be a part): as the sequence (Q9HBH9 whole entry, the tested form may be a part) above

[3] = molecular target: T2, MAP kinase-interacting serine/threonine-protein kinase 1 (Homo sapiens, UniProt Q9BUB5); conditions: Sf21, dose 500.0 nM, time 50.0 min
Target sequence in this assay (Q9BUB5 whole entry, looked up, the tested form may be a part): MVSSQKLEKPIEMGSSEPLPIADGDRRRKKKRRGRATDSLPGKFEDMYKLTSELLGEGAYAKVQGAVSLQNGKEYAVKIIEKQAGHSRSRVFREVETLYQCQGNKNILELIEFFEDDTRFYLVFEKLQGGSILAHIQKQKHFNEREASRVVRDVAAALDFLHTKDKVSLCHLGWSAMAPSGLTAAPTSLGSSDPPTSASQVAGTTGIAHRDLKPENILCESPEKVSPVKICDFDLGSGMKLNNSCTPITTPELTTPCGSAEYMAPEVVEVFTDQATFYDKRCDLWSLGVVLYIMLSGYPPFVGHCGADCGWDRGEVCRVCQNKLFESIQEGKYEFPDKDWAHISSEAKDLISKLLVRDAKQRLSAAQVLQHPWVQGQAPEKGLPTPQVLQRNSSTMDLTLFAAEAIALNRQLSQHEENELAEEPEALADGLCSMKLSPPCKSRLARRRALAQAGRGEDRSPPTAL

[4] = molecular target: T2, MAP kinase-interacting serine/threonine-protein kinase 1; experiment: Inhibition of N-terminal GST-fused human full length recombinant MNK1 (1 to 424 residues) expressed in baculovirus-infected Sf21 cells using TATKSGSTTKNR as substrate preincubated with enzyme and substrate for 10 mins followed by ATP addition and measured after 40 mins by ADP-glo luminescence assay
Target sequence in this assay (Q9BUB5 whole entry, the tested form may be a part): as the sequence (Q9BUB5 whole entry, looked up, the tested form may be a part) above

[5] = tested on: DOHH-2; experiment: Antiproliferative activity against human DOHH-2 cells assessed as reduction in cell viability incubated for 72 hrs by MTT assay; assay type: functional, cell-based; conditions: DOHH-2, 72 h
How it was run: (§1)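 Lymphoma cells seeded and grown 12 h, then exposed to serial compound concentrations in medium with 1‰ DMSO, each in triplicate, for 72 h. DMSO-only control. Viability read by MTT and normalized to DMSO control. IC50 derived by Logit method, mean ± SD of three independent determinations.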

[6] = tested on: TMD8; experiment: Antiproliferative activity against human TMD8 cells assessed as reduction in cell viability incubated for 72 hrs by MTT assay; assay type: functional, cell-based; conditions: TMD8, 72 h; how it was run: as §1
[7] = molecular target: T3, Interleukin-1 receptor-associated kinase 4 (Homo sapiens) (UniProt Q9NWZ3); experiment: Inhibition of IRAK4 (unknown origin) at 500 nM
T3 sequence (whole entry): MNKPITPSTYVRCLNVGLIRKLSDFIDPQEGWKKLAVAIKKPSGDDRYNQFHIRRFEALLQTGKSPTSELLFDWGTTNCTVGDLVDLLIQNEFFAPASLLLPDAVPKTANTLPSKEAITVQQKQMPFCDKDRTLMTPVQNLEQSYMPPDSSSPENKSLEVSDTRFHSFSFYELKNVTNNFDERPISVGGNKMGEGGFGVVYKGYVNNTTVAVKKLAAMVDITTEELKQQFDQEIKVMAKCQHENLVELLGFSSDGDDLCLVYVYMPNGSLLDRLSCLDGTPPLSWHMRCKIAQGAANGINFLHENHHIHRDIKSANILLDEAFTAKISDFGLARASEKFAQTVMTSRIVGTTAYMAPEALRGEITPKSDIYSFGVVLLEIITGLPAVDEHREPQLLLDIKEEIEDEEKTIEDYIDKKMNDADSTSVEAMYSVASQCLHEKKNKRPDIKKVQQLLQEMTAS

[8] = molecular target: AMP-activated protein kinase, AMPK (Homo sapiens) (UniProt P54646+O43741+P54619+Q9UGJ0+Q9Y478+Q13131+Q9UGI9); experiment: Inhibition of AMPK (unknown origin) at 500 nM; assay type: protein-complex assay
[9] = tested on: TMD8; experiment: Induction of apoptosis in human TMD8 cells assessed as necrotic cells at 1 uM incubated for 24 hrs by AnnexinV-FITC/PE staining based flow cytometry (reference value: 0%); assay type: functional
How it was run: (§2)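 TMD-8 cells seeded at 1 × 10^5 per 2 mL well and treated 24 h at 0.25, 0.5 or 1 μM, with DMSO control. Cells washed twice in cold PBS and resuspended in binding buffer. Stained with annexin V-FITC for 15 min, then PI for 5 min, both at 37 °C in the dark. Analysed by flow cytometry.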

[10] = tested on: TMD8; experiment: Induction of apoptosis in human TMD8 cells assessed as early apoptotic cells at 0.5 uM incubated for 24 hrs by AnnexinV-FITC/PE staining based flow cytometry (reference value: 4.35%); assay type: functional; how it was run: as §2
[11] = molecular target: Tyrosine-protein kinase BTK (Homo sapiens) (UniProt Q06187); experiment: Inhibition of BTK (unknown origin) at 500 nM
Tyrosine-protein kinase BTK (Homo sapiens), sequence (Q06187 whole entry): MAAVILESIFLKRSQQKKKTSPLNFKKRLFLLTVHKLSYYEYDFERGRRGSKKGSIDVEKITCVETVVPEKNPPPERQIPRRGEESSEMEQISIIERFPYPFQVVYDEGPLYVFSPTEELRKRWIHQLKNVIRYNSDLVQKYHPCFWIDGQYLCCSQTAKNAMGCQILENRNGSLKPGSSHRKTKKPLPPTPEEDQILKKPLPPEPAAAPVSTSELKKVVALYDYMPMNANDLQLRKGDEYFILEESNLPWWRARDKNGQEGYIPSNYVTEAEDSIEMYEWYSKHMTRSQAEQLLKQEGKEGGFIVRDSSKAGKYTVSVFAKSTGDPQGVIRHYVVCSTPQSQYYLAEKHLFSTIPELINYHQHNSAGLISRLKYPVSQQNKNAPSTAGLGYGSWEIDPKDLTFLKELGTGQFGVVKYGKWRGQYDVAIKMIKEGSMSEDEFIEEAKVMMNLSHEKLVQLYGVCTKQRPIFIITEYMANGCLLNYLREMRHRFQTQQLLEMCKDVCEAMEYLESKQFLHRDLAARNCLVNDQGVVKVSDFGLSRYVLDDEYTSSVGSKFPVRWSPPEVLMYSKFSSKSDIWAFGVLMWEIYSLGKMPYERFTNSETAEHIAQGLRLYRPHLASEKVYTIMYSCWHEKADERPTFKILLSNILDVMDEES

[12] = tested on: TMD8; experiment: Induction of apoptosis in human TMD8 cells assessed as viable cells at 1 uM incubated for 24 hrs by AnnexinV-FITC/PE staining based flow cytometry (reference value: 94.2%); assay type: functional; conditions: read-out: Activity; how it was run: as §2
[13] = tested on: TMD8; experiment: Induction of apoptosis in human TMD8 cells assessed as late apoptotic cells at 0.5 uM incubated for 24 hrs by AnnexinV-FITC/PE staining based flow cytometry (reference value: 1.44%); assay type: functional; how it was run: as §2
[14] = tested on: TMD8; experiment: Induction of apoptosis in human TMD8 cells assessed as early apoptotic cells at 1 uM incubated for 24 hrs by AnnexinV-FITC/PE staining based flow cytometry (reference value: 4.35%); assay type: functional; how it was run: as §2
[15] = tested on: TMD8; experiment: Induction of apoptosis in human TMD8 cells assessed as necrotic cells at 0.5 uM incubated for 24 hrs by AnnexinV-FITC/PE staining based flow cytometry (reference value: 0%); assay type: functional; how it was run: as §2
[16] = molecular target: Cyclin-dependent kinase 1 (Homo sapiens) (UniProt P06493); experiment: Inhibition of CDK1 (unknown origin) at 500 nM
Cyclin-dependent kinase 1 (Homo sapiens), sequence (P06493 whole entry, looked up): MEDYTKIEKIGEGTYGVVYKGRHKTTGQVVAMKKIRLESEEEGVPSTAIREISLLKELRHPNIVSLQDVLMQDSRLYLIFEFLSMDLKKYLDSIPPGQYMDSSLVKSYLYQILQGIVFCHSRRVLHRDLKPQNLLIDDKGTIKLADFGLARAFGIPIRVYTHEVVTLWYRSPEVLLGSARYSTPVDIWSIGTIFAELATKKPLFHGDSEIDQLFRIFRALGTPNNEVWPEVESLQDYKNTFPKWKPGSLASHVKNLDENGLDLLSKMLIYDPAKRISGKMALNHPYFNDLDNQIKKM

[17] = tested on: TMD8; experiment: Induction of apoptosis in human TMD8 cells assessed as early apoptotic cells at 0.25 uM incubated for 24 hrs by AnnexinV-FITC/PE staining based flow cytometry (reference value: 4.35%); assay type: functional; how it was run: as §2
[18] = molecular target: Macrophage colony-stimulating factor 1 receptor (Homo sapiens) (UniProt P07333); experiment: Inhibition of CSF1R (unknown origin) at 500 nM
Macrophage colony-stimulating factor 1 receptor (Homo sapiens), sequence (P07333 whole entry): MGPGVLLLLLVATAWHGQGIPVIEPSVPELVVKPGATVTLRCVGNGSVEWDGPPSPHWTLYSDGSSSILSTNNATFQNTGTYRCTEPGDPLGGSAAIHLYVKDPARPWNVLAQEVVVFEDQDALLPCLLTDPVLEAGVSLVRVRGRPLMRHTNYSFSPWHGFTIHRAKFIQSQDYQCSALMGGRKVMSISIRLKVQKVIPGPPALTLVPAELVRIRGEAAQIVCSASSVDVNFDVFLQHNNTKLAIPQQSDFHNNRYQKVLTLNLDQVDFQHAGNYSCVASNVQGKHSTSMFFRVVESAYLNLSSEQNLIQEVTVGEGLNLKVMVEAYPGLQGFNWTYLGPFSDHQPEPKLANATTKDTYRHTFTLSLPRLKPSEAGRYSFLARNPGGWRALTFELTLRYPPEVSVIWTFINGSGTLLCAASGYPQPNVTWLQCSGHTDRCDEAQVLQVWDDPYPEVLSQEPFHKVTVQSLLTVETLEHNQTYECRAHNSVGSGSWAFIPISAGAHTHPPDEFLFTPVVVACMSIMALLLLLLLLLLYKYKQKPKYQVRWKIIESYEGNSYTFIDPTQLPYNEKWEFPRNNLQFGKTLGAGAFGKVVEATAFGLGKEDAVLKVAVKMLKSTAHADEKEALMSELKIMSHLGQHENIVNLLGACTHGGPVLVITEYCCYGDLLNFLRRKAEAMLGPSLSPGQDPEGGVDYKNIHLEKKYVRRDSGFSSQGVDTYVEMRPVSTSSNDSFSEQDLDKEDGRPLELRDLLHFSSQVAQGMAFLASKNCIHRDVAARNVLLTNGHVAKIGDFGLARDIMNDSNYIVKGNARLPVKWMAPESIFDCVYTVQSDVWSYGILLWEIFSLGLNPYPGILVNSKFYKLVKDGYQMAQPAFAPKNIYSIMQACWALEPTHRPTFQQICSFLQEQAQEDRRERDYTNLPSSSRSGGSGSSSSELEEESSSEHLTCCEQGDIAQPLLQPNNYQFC

[19] = molecular target: Tyrosine-protein kinase JAK1 (Homo sapiens) (UniProt P23458); experiment: Inhibition of JAK1 (unknown origin) at 500 nM
Tyrosine-protein kinase JAK1 (Homo sapiens), sequence (P23458 whole entry): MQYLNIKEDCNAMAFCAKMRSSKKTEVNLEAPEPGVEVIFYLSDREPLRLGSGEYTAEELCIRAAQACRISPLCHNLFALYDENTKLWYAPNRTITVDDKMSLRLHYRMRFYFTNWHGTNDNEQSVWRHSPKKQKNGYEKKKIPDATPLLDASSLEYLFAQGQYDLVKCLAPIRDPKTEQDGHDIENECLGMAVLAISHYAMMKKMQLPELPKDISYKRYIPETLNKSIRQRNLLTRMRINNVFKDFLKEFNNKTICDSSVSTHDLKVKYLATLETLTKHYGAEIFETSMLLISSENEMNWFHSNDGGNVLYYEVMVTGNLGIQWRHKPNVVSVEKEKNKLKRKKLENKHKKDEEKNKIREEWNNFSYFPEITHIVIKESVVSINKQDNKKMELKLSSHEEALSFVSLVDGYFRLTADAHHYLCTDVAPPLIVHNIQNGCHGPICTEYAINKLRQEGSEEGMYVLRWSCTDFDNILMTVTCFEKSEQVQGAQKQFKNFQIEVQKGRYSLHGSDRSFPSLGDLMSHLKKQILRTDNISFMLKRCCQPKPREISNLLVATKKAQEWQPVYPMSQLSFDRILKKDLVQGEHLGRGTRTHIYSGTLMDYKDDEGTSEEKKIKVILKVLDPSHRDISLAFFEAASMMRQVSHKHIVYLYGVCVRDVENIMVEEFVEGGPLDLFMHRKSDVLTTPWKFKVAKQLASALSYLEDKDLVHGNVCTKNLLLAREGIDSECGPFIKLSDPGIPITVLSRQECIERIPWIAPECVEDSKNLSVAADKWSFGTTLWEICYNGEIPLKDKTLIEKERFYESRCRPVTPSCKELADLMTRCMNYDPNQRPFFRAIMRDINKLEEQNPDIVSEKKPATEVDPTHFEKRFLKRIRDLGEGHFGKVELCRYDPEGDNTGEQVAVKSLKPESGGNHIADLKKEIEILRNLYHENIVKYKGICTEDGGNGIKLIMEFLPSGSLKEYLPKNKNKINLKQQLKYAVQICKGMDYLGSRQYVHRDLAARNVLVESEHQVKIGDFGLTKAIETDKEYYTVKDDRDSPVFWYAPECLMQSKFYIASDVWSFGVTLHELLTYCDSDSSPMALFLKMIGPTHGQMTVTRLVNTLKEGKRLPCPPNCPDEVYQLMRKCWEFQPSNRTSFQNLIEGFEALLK

[20] = tested on: TMD8; experiment: Induction of apoptosis in human TMD8 cells assessed as necrotic cells at 0.25 uM incubated for 24 hrs by AnnexinV-FITC/PE staining based flow cytometry (reference value: 0%); assay type: functional; how it was run: as §2
[21] = tested on: TMD8; experiment: Induction of apoptosis in human TMD8 cells assessed as late apoptotic cells at 0.25 uM incubated for 24 hrs by AnnexinV-FITC/PE staining based flow cytometry (reference value: 1.44%); assay type: functional; how it was run: as §2
[22] = tested on: TMD8; experiment: Induction of apoptosis in human TMD8 cells assessed as viable cells at 0.5 uM incubated for 24 hrs by AnnexinV-FITC/PE staining based flow cytometry (reference value: 94.2%); assay type: functional; conditions: read-out: Activity; how it was run: as §2
[23] = tested on: TMD8; experiment: Induction of apoptosis in human TMD8 cells assessed as late apoptotic cells at 1 uM incubated for 24 hrs by AnnexinV-FITC/PE staining based flow cytometry (reference value: 1.44%); assay type: functional; how it was run: as §2
[24] = tested on: TMD8; experiment: Induction of apoptosis in human TMD8 cells assessed as viable cells at 0.25 uM incubated for 24 hrs by AnnexinV-FITC/PE staining based flow cytometry (reference value: 94.2%); assay type: functional; conditions: read-out: Activity; how it was run: as §2

Row | Structure (SMILES) | IC50 [1] [nM] | inhibition [2] [%] | inhibition [3] [%] | IC50 [4] [nM] | IC50 [5] [nM] | IC50 [6] [nM] | other results
1 | O=C(c1ccc(-c2ccc3ncc(-c4ccc5cnccc5c4)n3c2)cc1)N1CCOCC1 | 25.7 | 106 | 93.7 | 7 |  |  | 
2 | N#Cc1ccc(-c2cnc3ccc(-c4ccc(C(=O)N5CCOCC5)cc4)cn23)cc1 [TINODASERTIB] |  |  |  |  | 1620 | 2140 | 
3 | O=C(c1ccc(-c2ccc3ncc(-c4cnc5ccccc5c4)n3c2)cc1)N1CCOCC1 | 636 | 21 | 71 | 154 |  |  | 
4 | O=C(c1ccc(-c2ccc3ncc(-c4cnc5ccccc5c4)n3c2)cc1)N1CCC(N2CCOCC2)CC1 |  | 18.7 | 40.6 |  |  |  | 
5 | NC1CCN(C(=O)c2ccc(-c3ccc4ncc(-c5ccc6cnccc6c5)n4n3)cc2)CC1 | 15.7 |  |  | 14.5 | 541 | 2080 | 
6 | O=C(c1ccc(-c2ccc3ncc(-c4cnc5ccccc5c4)n3c2)cc1)N1CCNCC1 | 51.2 | 68.1 | 70.7 | 67.6 |  |  | 
7 | O=C(c1ccc(-c2ccc3ncc(-c4ccc5ncccc5c4)n3c2)cc1)N1CCC(N2CCOCC2)CC1 |  | 34.9 | 49.8 |  |  |  | 
8 | O=C(c1ccc(-c2ccc3ncc(-c4ccc5ncccc5c4)n3c2)cc1)N1CCC(N2CCCCC2)CC1 |  | 2.41 | 62.8 |  |  |  | 
9 | N[C@@H]1CCCN(C(=O)c2ccc(-c3ccc4ncc(-c5ccc6cnccc6c5)n4n3)cc2)C1 | 6.6 |  |  | 9.4 | 400 | 2420 | 
10 | O=C(c1ccc(-c2ccc3ncc(-c4ccc5ncccc5c4)n3c2)cc1)N1CCOCC1 | 216 | 64 | 74.7 | 371 |  |  | 
11 | O=C(c1ccc(-c2ccc3ncc(-c4ccc5ncccc5c4)n3c2)cc1)N1CCNCC1 |  | 49.9 | 73.5 |  |  |  | 
12 | N[C@@H]1CCCN(C(=O)c2ccc(-c3cn4c(-c5ccc6cnccc6c5)cnc4cn3)cc2)C1 | 26.7 |  |  | 42 | 3250 | 3100 | 
13 | N[C@H]1CCCN(C(=O)c2ccc(-c3ccc4ncc(-c5ccc6cnccc6c5)n4n3)cc2)C1 | 3.4 | 97.3 | 103 | 2.3 | 409 | 390 | inhibition [7]: 22.3%; inhibition [8]: 10.2%; Activity [9]: 0%; Activity [10]: 9.42%; inhibition [11]: 4.1%; viability at 1 µM [12]: 12.5%; Activity [13]: 45.9%; Activity [14]: 9.3%; Activity [15]: 0.037%; inhibition [16]: 5.01%; Activity [17]: 30%; inhibition [18]: 11.6%; inhibition [19]: 6.5%; Activity [20]: 0%; Activity [21]: 19.8%; viability at 0.5 µM [22]: 44.6%; Activity [23]: 78.2%; viability at 0.25 µM [24]: 50.2%
14 | O=C(c1ccc(-c2ccc3ncc(-c4ccc5cnccc5c4)n3c2)cc1)N1CCC(N2CCCCC2)CC1 | 1.5 | 74.7 | 92.9 | 2.4 | 3820 | 4010 | 
15 | NC1CCN(C(=O)c2ccc(-c3ccc4ncc(-c5ccc6cnccc6c5)n4c3)cc2)CC1 | 16.8 |  |  | 5.2 | 8300 | 2060 | 
16 | N[C@H]1CCCN(C(=O)c2ccc(-c3cn4c(-c5ccc6cnccc6c5)cnc4cn3)cc2)C1 | 19.4 |  |  | 27.3 | 5190 | 2560 | 
17 | N[C@H]1CCCN(C(=O)c2ccc(-c3ccc4ncc(-c5ccc6cnccc6c5)n4c3)cc2)C1 | 2.5 |  |  | 2.5 | 6730 | 3460 | 
18 | NC1CCN(C(=O)c2ccc(-c3cn4c(-c5ccc6cnccc6c5)cnc4cn3)cc2)CC1 | 18.5 |  |  | 32.1 | 12000 | 7570 | 
19 | O=C(c1ccc(-c2ccc3ncc(-c4cnc5ccccc5c4)n3c2)cc1)N1CCC(N2CCCCC2)CC1 |  | 48.8 | 71 |  |  |  | 
20 | O=C(c1ccc(-c2ccc3ncc(-c4ccc5cnccc5c4)n3c2)cc1)N1CCNCC1 | 2.9 | 77.7 | 98.7 | 9.4 | 8680 | 6640 | 
21 | O=C(c1ccc(-c2ccc3ncc(-c4ccc5cnccc5c4)n3c2)cc1)N1CCC(N2CCOCC2)CC1 | 3.2 | 77.7 | 87.8 | 4 | 7550 | 4260 | 
22 | N[C@@H]1CCCN(C(=O)c2ccc(-c3ccc4ncc(-c5ccc6cnccc6c5)n4c3)cc2)C1 | 8.9 |  |  | 7.7 | 6280 | 2300 | 
